Laboratory results taken from ChEMBL document CHEMBL1130017, “Rationally designed inhibitors of inosine monophosphate dehydrogenase” (J Med Chem, 1997).

Target: T1, Inosine-5'-monophosphate dehydrogenase 2 (Homo sapiens, UniProt P12268)
Assay: First order rate constant for inactivation of human Inosine-5'-monophosphate dehydrogenase 2
How it was run: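 Human type II IMPDH (2 µM) incubated at 23 °C with 20 µM compound (10-fold excess) in 0.1 M potassium phosphate pH 7.9, 0.5 M KCl, 3 mM EDTA, 10 mM DTT and 100 µg/mL BSA. Aliquots taken over time are assayed with 200 µM IMP and 400 µM NAD (8× Km). k_inact comes from a nonlinear first-order fit of remaining activity versus incubation time.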

Compound	k obs [s⁻¹]
C=Cc1nc(O)c2ncn(C3O[C@@H](COP(=O)(O)O)[C@H](O)[C@@H]3O)c2n1 (stereo partly drawn)	0.0144
O=P(O)(O)OC[C@@H]1OC(n2cnc3c(O)nc(CCl)nc32)[C@@H](O)[C@H]1O (stereo partly drawn)	0.0528
O=P(O)(O)OC[C@@H]1OC(n2cnc3c(O)nc(CF)nc32)[C@@H](O)[C@H]1O (stereo partly drawn)	0.0164

Target: T1, Inosine-5'-monophosphate dehydrogenase 2
Assay: Concentration required for 50% inhibition of human Inosine-5'-monophosphate dehydrogenase 2 using Spectrophotometric assay
How it was run: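 Human type II IMPDH, 25 nM final, added to start the reaction. Mix holds 50 µM IMP, 100 µM NAD and varying inhibitor in 0.1 M potassium phosphate pH 7.4, 0.1 M KCl, 3 mM EDTA, 1 mM DTT and 100 µg/mL BSA. NADH formation is followed by absorbance at 340 nm in 1 cm cells. Fractional activity relative to the uninhibited rate is taken against inhibitor concentration.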

Compound	IC50 [µM]
Cc1nc(O)c2ncn(C3O[C@@H](COP(=O)(O)O)[C@H](O)[C@@H]3O)c2n1 (stereo partly drawn)	> 1000
O=P(O)(O)OC[C@@H]1OC(n2cnc3c(O)nc(C(F)F)nc32)[C@@H](O)[C@H]1O (stereo partly drawn)	> 1000
O=P(O)(O)OC[C@@H]1OC(n2cnc3c(O)nc(C(F)(F)F)nc32)[C@@H](O)[C@H]1O (stereo partly drawn)	> 1000
O=P(O)(O)OC[C@@H]1OC(n2cnc3c(O)nc(CCc4ccccc4)nc32)[C@@H](O)[C@H]1O (stereo partly drawn)	460

The next lines start with the values.

IC50 [µM]	Compound
132	O=c1[nH]c(CO)nc2c1ncn2C1O[C@@H](COP(=O)(O)O)[C@H](O)[C@@H]1O (stereo partly drawn)
37	O=P(O)(O)OC[C@@H]1OC(n2cnc3c(O)nc(/C=C/c4ccccc4)nc32)[C@@H](O)[C@H]1O (stereo partly drawn)
1.32	O=c1[nH]c(CCl)nc2c1ncn2C1O[C@@H](COP(=O)(O)O)[C@H](O)[C@@H]1O (stereo partly drawn)
1.2	O=c1[nH]c(CF)nc2c1ncn2C1O[C@@H](COP(=O)(O)O)[C@H](O)[C@@H]1O (stereo partly drawn)
1	C=Cc1nc2c(ncn2C2O[C@@H](COP(=O)(O)O)[C@H](O)[C@@H]2O)c(=O)[nH]1 (stereo partly drawn)
0.44	O=P(O)(O)OC[C@@H]1OC(n2cnc3c(O)nc(C(O)O)nc32)[C@@H](O)[C@H]1O (stereo partly drawn)
